Measured values published in ChEMBL document CHEMBL1151428, “Capability of 11 antipneumococcal antibiotics to select for resistance by multistep and single-step methodologies” (2007).
Converted amounts (≈) assume the structure as drawn.

How the values were obtained:
Format in all cases: functional
Streptococcus pneumoniae [1] = assay: Antimicrobial activity against drug-resistant Streptococcus pneumoniae isolate 24 after 50 passages with moxifloxacin measured after 10 antibiotic-free subculture by multi-step resistance selection technique
Summary of the method: (§1)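 Mutants selected by daily broth passage in subinhibitory drug in cation-adjusted Mueller-Hinton broth with 5% lysed horse blood. Stability was tested by 10 daily passages on blood agar without antibiotic, then macrodilution MIC.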

Streptococcus pneumoniae [2] = assay: Antimicrobial activity against drug-resistant Streptococcus pneumoniae isolate 24 after 14 passages with Telithromycin measured after 10 antibiotic-free subculture by multi-step resistance selection technique; summary of the method: as §1
Streptococcus pneumoniae [3] = assay: Antimicrobial activity against drug-resistant Streptococcus pneumoniae isolate 24 after 50 passages by multi-step resistance selection technique
Summary of the method: (§2)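 Daily serial passage in subinhibitory drug levels in 1 ml cation-adjusted Mueller-Hinton broth with 5% lysed horse blood; fresh broth for tigecycline. Each day, 10 μl were taken from the tube one to two dilutions below the MIC whose turbidity matched the growth control, and used to set the next MIC. MIC by macrodilution.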

Streptococcus pneumoniae [4] = assay: Antimicrobial activity against drug-resistant Streptococcus pneumoniae isolate 24 by NCCLS M7-A7 method
Streptococcus pneumoniae [5] = assay: Antimicrobial activity against drug-resistant Streptococcus pneumoniae isolate 1635 after 14 passages with azithromycin measured after 10 antibiotic-free subculture by multi-step resistance selection technique; summary of the method: as §1
Streptococcus pneumoniae [6] = assay: Antimicrobial activity against drug-resistant Streptococcus pneumoniae isolate 1635 after 50 passages by multi-step resistance selection technique; summary of the method: as §2
Streptococcus pneumoniae [7] = assay: Antimicrobial activity against drug-resistant Streptococcus pneumoniae isolate 1635 by NCCLS M7-A7 method
Streptococcus pneumoniae [8] = assay: Antimicrobial activity against drug-resistant Streptococcus pneumoniae isolate 3243 after 41 passages with clarithromycin measured after 10 antibiotic-free subculture by multi-step resistance selection technique
Streptococcus pneumoniae [9] = assay: Antimicrobial activity against drug-resistant Streptococcus pneumoniae isolate 3243 after 33 passages with azithromycin measured after 10 antibiotic-free subculture by multi-step resistance selection technique; summary of the method: as §1
Streptococcus pneumoniae [10] = assay: Antimicrobial activity against drug-resistant Streptococcus pneumoniae isolate 3243 after 29 passages with Telithromycin measured after 10 antibiotic-free subculture by multi-step resistance selection technique; summary of the method: as §1
Streptococcus pneumoniae [11] = assay: Antimicrobial activity against drug-resistant Streptococcus pneumoniae isolate 3243 after 50 passages by multi-step resistance selection technique
Summary of the method: as §2, with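 “MIC. […]” for “MIC.”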

Streptococcus pneumoniae [12] = assay: Antimicrobial activity against drug-resistant Streptococcus pneumoniae isolate 3243 by NCCLS M7-A7 method
Streptococcus pneumoniae [13] = assay: Antimicrobial activity against drug-resistant Streptococcus pneumoniae isolate 3274 after 48 passages with Telithromycin measured after 10 antibiotic-free subculture by multi-step resistance selection technique; summary of the method: as §1
Streptococcus pneumoniae [14] = assay: Antimicrobial activity against drug-resistant Streptococcus pneumoniae isolate 3274 after 50 passages by multi-step resistance selection technique; summary of the method: as §2
Streptococcus pneumoniae [15] = assay: Antimicrobial activity against drug-resistant Streptococcus pneumoniae isolate 3274 by NCCLS M7-A7 method
Streptococcus pneumoniae [16] = assay: Antimicrobial activity against drug-resistant Streptococcus pneumoniae isolate 2527 after 14 passages with gemifloxacin measured after 10 antibiotic-free subculture by multi-step resistance selection technique; summary of the method: as §1
Streptococcus pneumoniae [17] = assay: Antimicrobial activity against drug-resistant Streptococcus pneumoniae isolate 2527 after 20 passages with azithromycin measured after 10 antibiotic-free subculture by multi-step resistance selection technique; summary of the method: as §1
Streptococcus pneumoniae [18] = assay: Antimicrobial activity against drug-resistant Streptococcus pneumoniae isolate 2527 by NCCLS M7-A7 method
Streptococcus pneumoniae [19] = assay: Antimicrobial activity against drug-resistant Streptococcus pneumoniae isolate 3665 after 50 passages by multi-step resistance selection technique
Summary of the method: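 Daily serial passage in broth at subinhibitory drug levels: 1 ml cation-adjusted Mueller-Hinton broth with 5% lysed horse blood; fresh broth for tigecycline. Each day 10 μl inoculum taken from the tube one to two dilutions below MIC matching growth-control turbidity, used to set next MIC. Continued until ≥8-fold MIC rise, minimum 14, maximum 50 passages; MIC read by macrodilution.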

Streptococcus pneumoniae [20] = assay: Antimicrobial activity against drug-resistant Streptococcus pneumoniae isolate 3665 by NCCLS M7-A7 method
Streptococcus pneumoniae [21] = assay: Antimicrobial activity against drug-resistant Streptococcus pneumoniae isolate 1077 after 49 passages with clindamycin measured after 10 antibiotic-free subculture by multi-step resistance selection technique
Streptococcus pneumoniae [22] = assay: Antimicrobial activity against drug-resistant Streptococcus pneumoniae isolate 1077 after 29 passages with azithromycin measured after 10 antibiotic-free subculture by multi-step resistance selection technique; summary of the method: as §1
Streptococcus pneumoniae [23] = assay: Antimicrobial activity against drug-resistant Streptococcus pneumoniae isolate 1077 after 50 passages by multi-step resistance selection technique; summary of the method: as §2
Streptococcus pneumoniae [24] = assay: Antimicrobial activity against drug-resistant Streptococcus pneumoniae isolate 1077 by NCCLS M7-A7 method
Streptococcus pneumoniae [25] = assay: Antimicrobial activity against drug-resistant Streptococcus pneumoniae isolate 1076 after 14 passages with Telithromycin measured after 10 antibiotic-free subculture by multi-step resistance selection technique; summary of the method: as §1
Streptococcus pneumoniae [26] = assay: Antimicrobial activity against drug-resistant Streptococcus pneumoniae isolate 1076 by NCCLS M7-A7 method
Streptococcus pneumoniae [27] = assay: Antimicrobial activity against drug-resistant Streptococcus pneumoniae isolate 1076 after 50 passages by multi-step resistance selection technique
Summary of the method: as §2, with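 “MIC. […]” for “MIC.”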

Streptococcus pneumoniae [28] = assay: Antimicrobial activity against drug-resistant Streptococcus pneumoniae isolate 3009 after 19 passages with moxifloxacin measured after 10 antibiotic-free subculture by multi-step resistance selection technique; summary of the method: as §1
Streptococcus pneumoniae [29] = assay: Antimicrobial activity against drug-resistant Streptococcus pneumoniae isolate 3009 by NCCLS M7-A7 method
Streptococcus pneumoniae [30] = assay: Antimicrobial activity against drug-resistant Streptococcus pneumoniae isolate 3009 after 50 passages by multi-step resistance selection technique
Summary of the method: as §2, with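 “MIC. […]” for “MIC.”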

Streptococcus pneumoniae [31] = assay: Antimicrobial activity against drug-resistant Streptococcus pneumoniae isolate 37 by NCCLS M7-A7 method
Streptococcus pneumoniae [32] = assay: Antimicrobial activity against drug-resistant Streptococcus pneumoniae isolate 37 after 50 passages by multi-step resistance selection technique
Summary of the method: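 Daily serial passage in broth at subinhibitory drug levels: 1 ml cation-adjusted Mueller-Hinton broth with 5% lysed horse blood; fresh broth for tigecycline. Each day 10 μl inoculum taken from the tube one to two dilutions below MIC matching growth-control turbidity, used to set next MIC.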

Streptococcus pneumoniae [33] = assay: Antimicrobial activity against drug-resistant Streptococcus pneumoniae isolate 37 after 14 passages with Telithromycin measured after 10 antibiotic-free subculture by multi-step resistance selection technique
Streptococcus pneumoniae [34] = assay: Antimicrobial activity against drug-resistant Streptococcus pneumoniae isolate 3413 by NCCLS M7-A7 method
Streptococcus pneumoniae [35] = assay: Antimicrobial activity against drug-resistant Streptococcus pneumoniae isolate 3413 after 50 passages by multi-step resistance selection technique; summary of the method: as §2
Streptococcus pneumoniae [36] = assay: Antimicrobial activity against drug-resistant Streptococcus pneumoniae isolate 3676 after 44 passages with clarithromycin measured after 10 antibiotic-free subculture by multi-step resistance selection technique
Streptococcus pneumoniae [37] = assay: Antimicrobial activity against drug-resistant Streptococcus pneumoniae isolate 3676 by NCCLS M7-A7 method
Streptococcus pneumoniae [38] = assay: Antimicrobial activity against drug-resistant Streptococcus pneumoniae isolate 3665 after 14 passages with Telithromycin measured after 10 antibiotic-free subculture by multi-step resistance selection technique
Streptococcus pneumoniae [39] = assay: Antimicrobial activity against drug-resistant Streptococcus pneumoniae isolate 3009 after 18 passages with levofloxacin measured after 10 antibiotic-free subculture by multi-step resistance selection technique; summary of the method: as §1

Row | Structure (SMILES) | MIC (Streptococcus pneumoniae [1]) [µg/mL] | MIC (Streptococcus pneumoniae [2]) [µg/mL] | MIC (Streptococcus pneumoniae [4]) [µg/mL] | MIC (Streptococcus pneumoniae [5]) [ng/mL] | MIC (Streptococcus pneumoniae [6]) [ng/mL] | MIC (Streptococcus pneumoniae [7]) [ng/mL] | MIC (Streptococcus pneumoniae [8]) [µg/mL] | MIC (Streptococcus pneumoniae [9]) [µg/mL] | MIC (Streptococcus pneumoniae [10]) [µg/mL] | MIC (Streptococcus pneumoniae [12]) [ng/mL] | MIC (Streptococcus pneumoniae [13]) [µg/mL] | MIC (Streptococcus pneumoniae [15]) [ng/mL] | MIC (Streptococcus pneumoniae [16]) [µg/mL] | MIC (Streptococcus pneumoniae [17]) [µg/mL] | MIC (Streptococcus pneumoniae [18]) [µg/mL] | MIC (Streptococcus pneumoniae [20]) [µg/mL] | MIC (Streptococcus pneumoniae [21]) [µg/mL] | MIC (Streptococcus pneumoniae [22]) [µg/mL] | MIC (Streptococcus pneumoniae [24]) [ng/mL] | MIC (Streptococcus pneumoniae [25]) [ng/mL] | other results
1 | C[C@@H](O)[C@H]1C(=O)N2C(C(=O)O)=C(SCCNC=N)C[C@H]12 [IMIPENEM ANHYDROUS] | 0.5 (≈ 1.67 µM) | 0.25 (≈ 0.835 µM) | 0.5 (≈ 1.67 µM) | 2 (≈ 0.00668 µM) | 2 (≈ 0.00668 µM) | 2 (≈ 0.00668 µM) | 0.03 (≈ 0.1 µM) | 0.03 (≈ 0.1 µM) | 0.016 (≈ 0.0534 µM) | 16 (≈ 0.0534 µM) | 0.016 (≈ 0.0534 µM) | 16 (≈ 0.0534 µM) | 0.125 (≈ 0.418 µM) | 0.5 (≈ 1.67 µM) | 0.25 (≈ 0.835 µM) | 0.03 (≈ 0.1 µM) | 0.004 (≈ 0.0134 µM) | 0.008 (≈ 0.0267 µM) | 8 (≈ 0.0267 µM) | 4 (≈ 0.0134 µM) | MIC (Streptococcus pneumoniae [3]): 0.5 µg/mL (≈ 1.67 µM); MIC (Streptococcus pneumoniae [11]): 0.016 µg/mL (≈ 0.0534 µM); MIC (Streptococcus pneumoniae [14]): 0.03 µg/mL (≈ 0.1 µM); MIC (Streptococcus pneumoniae [19]): 0.016 µg/mL (≈ 0.0534 µM); MIC (Streptococcus pneumoniae [23]): 8 ng/mL (≈ 0.0267 µM); MIC (Streptococcus pneumoniae [26]): 0.008 µg/mL (≈ 0.0267 µM); MIC (Streptococcus pneumoniae [27]): 8 ng/mL (≈ 0.0267 µM); MIC (Streptococcus pneumoniae [28]): 8 ng/mL (≈ 0.0267 µM); MIC (Streptococcus pneumoniae [29]): 0.008 µg/mL (≈ 0.0267 µM); MIC (Streptococcus pneumoniae [30]): 0.008 µg/mL (≈ 0.0267 µM); MIC (Streptococcus pneumoniae [31]): 0.5 µg/mL (≈ 1.67 µM); MIC (Streptococcus pneumoniae [32]): 0.5 µg/mL (≈ 1.67 µM); MIC (Streptococcus pneumoniae [33]): 0.25 µg/mL (≈ 0.835 µM); MIC (Streptococcus pneumoniae [34]): 0.125 µg/mL (≈ 0.418 µM); MIC (Streptococcus pneumoniae [35]): 0.06 µg/mL (≈ 0.2 µM); MIC (Streptococcus pneumoniae [36]): 0.016 µg/mL (≈ 0.0534 µM); MIC (Streptococcus pneumoniae [37]): 0.016 µg/mL (≈ 0.0534 µM); MIC (Streptococcus pneumoniae [38]): 0.008 µg/mL (≈ 0.0267 µM)
2 | CC[C@H]1OC(=O)[C@H](C)C(=O)[C@H](C)[C@@H](O[C@@H]2O[C@H](C)C[C@H](N(C)C)[C@H]2O)[C@](C)(OC)C[C@@H](C)C(=O)[C@H](C)[C@H]2N(CCCCn3cnc(-c4cccnc4)c3)C(=O)O[C@]12C [TELITHROMYCIN] | 0.25 (≈ 0.308 µM) | 16 (≈ 19.7 µM) | 0.25 (≈ 0.308 µM) | 4 (≈ 0.00493 µM) | 8 (≈ 0.00985 µM) | 4 (≈ 0.00493 µM) | 0.016 (≈ 0.0197 µM) | 0.06 (≈ 0.0739 µM) | 0.06 (≈ 0.0739 µM) | 4 (≈ 0.00493 µM) | 0.5 (≈ 0.616 µM) | 4 (≈ 0.00493 µM) | 0.004 (≈ 0.00493 µM) | 0.03 (≈ 0.0369 µM) | 0.004 (≈ 0.00493 µM) | 0.125 (≈ 0.154 µM) | 0.06 (≈ 0.0739 µM) | 0.125 (≈ 0.154 µM) | 4 (≈ 0.00493 µM) | > 64000 | MIC (Streptococcus pneumoniae [26]): 0.5 µg/mL (≈ 0.616 µM); MIC (Streptococcus pneumoniae [28]): 8 ng/mL (≈ 0.00985 µM); MIC (Streptococcus pneumoniae [39]): 0.016 µg/mL (≈ 0.0197 µM); MIC (Streptococcus pneumoniae [29]): 0.016 µg/mL (≈ 0.0197 µM); MIC (Streptococcus pneumoniae [30]): 0.03 µg/mL (≈ 0.0369 µM); MIC (Streptococcus pneumoniae [31]): 0.25 µg/mL (≈ 0.308 µM); MIC (Streptococcus pneumoniae [33]): 8 µg/mL (≈ 9.85 µM); MIC (Streptococcus pneumoniae [34]): 0.03 µg/mL (≈ 0.0369 µM); MIC (Streptococcus pneumoniae [36]): 0.03 µg/mL (≈ 0.0369 µM); MIC (Streptococcus pneumoniae [37]): 0.06 µg/mL (≈ 0.0739 µM); MIC (Streptococcus pneumoniae [38]): 0.25 µg/mL (≈ 0.308 µM)
